Consider four compounds from paper PMC4827872 (Chemical research in toxicology, 2015).

Like-named read-outs stand apart in the source and are kept apart here.

Data set [1] deals with cultured cells. The data set can be described thus: Cell viability. It is filed as cell-based. Particulars: for decrease in viability: 5 µM, 24 h exposure; for significant effects on viability: any doses less than 7.5 µM, 24 h.
Data set [2] has as its target T1, DIO2 (Homo sapiens, UniProt Q92813).
T1 sequence (Q92813 1-273): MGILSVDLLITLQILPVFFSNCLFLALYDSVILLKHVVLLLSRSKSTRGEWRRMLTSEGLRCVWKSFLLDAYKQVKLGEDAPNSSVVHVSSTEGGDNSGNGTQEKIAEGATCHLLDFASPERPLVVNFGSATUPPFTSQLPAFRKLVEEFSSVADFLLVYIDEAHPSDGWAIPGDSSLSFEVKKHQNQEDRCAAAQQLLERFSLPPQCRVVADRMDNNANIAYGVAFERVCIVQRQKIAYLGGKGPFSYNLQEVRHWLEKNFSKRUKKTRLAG
The data set can be described thus: In vitro DIO2 kinetics and inhibition in microsomal preparations of H4 cells. Particulars: for concentrations at which DIO2 activity was inhibited: 2 nM T4. It is filed as biochemical.

The conditions of data set [3]: human serum, cited from earlier work.
Data set [4] addresses T1, DIO2. The data set can be described thus: DIO2 activity in H4 glioma cells exposed to PBDEs/OH-BDEs. It is filed as cell-based. Particulars: for Significant DIO2 Effects in H4 Cells (%Ctrl): at the lowest dose that significantly decreased DIO2 activity.
A further data set has as its system DIO2 mRNA. The data set can be described thus: DIO2 mRNA expression. It is filed as cell-based, human. Particulars: 6 h; for DIO2 mRNA expression level vs control: 3 doses.
The test system of data set [5] is cultured cells. Kind of data set: Cell membrane damage. It is filed as cell-based. Particulars: 24 h; for membrane damage vs control: doses less than 50 µM; for significant effects on membrane damage: any doses less than 7.5 µM. A digest of the protocol:
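Cells in 96-well plates, switched to serum-free A-DMEM with 30 nM selenium 24 h beforehand, then exposed 24 h to test compound added from 1,000× DMSO stocks (final DMSO 0.1%). Membrane damage was read as glucose-6-phosphate dehydrogenase activity released into the medium. Values were normalized to well DNA content and to DMSO vehicle controls.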

Where [6] appears, read: calculated assuming serum lipid 6.36 mg mL−1, ref 53.
Setting [7] is: geometric mean or median, ref 53.
Setting [8] is: H4 cells, 5,000 nM, 6 h exposure.
The mark [9] stands for this setting: H4 glioma cells, doses of approximately 1–5 µM (abstract).
Setting [10] is: calculated assuming serum lipid 6.36 mg mL−1, ref 36.
Where [11] appears, read: calculated assuming serum lipid 6.36 mg mL−1, ref 5.
The mark [12] stands for this setting: calculated assuming serum lipid 6.36 mg mL−1, ref 43.
Where [13] appears, read: calculated assuming serum lipid 6.36 mg mL−1, ref 52.

The term Ki denotes a dissociation constant, usually derived from enzyme kinetics or from competition with a known ligand. In turn, `Oc1c(Br)ccc(Oc2ccc(Br)cc2Br)c1Br` [3-OH-BDE-47] had a decrease in viability with cultured cells [1] of 31.7 ± 7.8%. Further, the “concentrations at which DIO2 activity was inhibited” value at DIO2 [2] (H4 microsomes) is over 1 µM. For the same compound, at DIO2 [2] (read-out: Ki for DIO2, calculated from IC50, measured T4 concentration and Km), the Ki was 1.6 µM. Besides, the “Average Serum Concentration” value in data set [3] (setting [6]) is on record as 0.020 nM; in data set [3] (setting [7]), 1.6 ng/g lipid. The “lowest dose that significantly decreased DIO2 activity” value at DIO2 [4] (H4 cells) is listed as ~1,000 nM. Also, the “decrease in DIO2 activity” value is recorded as 71.1 ± 13.7% at DIO2 [4] (H4 cells, 1,000 nM, 1 h exposure); 52.1 ± 8.5% on DIO2 [4] (H4 cells, 1,000 nM, 6 h exposure); “not significantly different from control” on DIO2 [4] (H4 cells, 1,000 nM, 12 h exposure); 68.2 ± 13.9% on DIO2 [4] (setting [8]); 45–80% on DIO2 [4] (setting [9]). Further, on DIO2 [4], the “Significant DIO2 Effects in H4 Cells (%Ctrl)” value stood at 71.1%. In the data set with DIO2 mRNA (H4 cells), the “DIO2 mRNA expression level vs control” value was “not significantly different from control”. Besides, the “membrane damage vs control” value in the data set on cultured cells [5] is “not significantly different from control”.

Broadly, the IC50 is the concentration needed to halve the response being measured. The low end stands for higher potency, the high end for lower potency. For `Oc1cc(Oc2cc(Br)c(Br)cc2Br)c(Br)cc1Br` [5’-OH-BDE-99], in the data set with cultured cells [1], the “significant effects on viability” value was “not detected”. Further, at DIO2 [2], half-maximal inhibition (IC50) required 16.6 ± 1.1 µM and the affinity corresponds to a Ki of 7.11 µM. Moreover, at DIO2 [2] (H4 microsomes), the “concentrations at which DIO2 activity was inhibited” value is on record as over 1 µM. Besides, the “Vmax of DIO2 with inhibitor added” value at DIO2 [2] (H4 microsomes, 15 µM 5’-OH-BDE-99 added) is given as 47.2 ± 8.0 fmol min^−1 mg protein^−1. Further, in data set [3] (setting [7]), the “Average Serum Concentration” value is 22 ng/g lipid. For the same compound, the inhibition at 1 µM on DIO2 [4] (6 h, read-out: decrease in DIO2 activity, H4 cells, 1,000 nM, 6 h exposure) was 57.4 ± 1.2%. On DIO2 [4] (6 h, read-out: decrease in DIO2 activity, H4 cells, 5,000 nM, 6 h exposure), the inhibition at 5 µM was 63.6 ± 2%. Further, the inhibition at 1 µM at DIO2 [4] (12 h, read-out: decrease in DIO2 activity, H4 cells, 1,000 nM, 12 h exposure) was determined as 55.7 ± 5.4%. Besides, the “lowest dose that significantly decreased DIO2 activity” value on DIO2 [4] (H4 cells) is reported as ~1,000 nM. Moreover, at DIO2 [4] (H4 cells, 500 nM, 6 h, plus 10 µM MG132, relative to MG132 control), the “decrease in DIO2 activity with MG132 coexposure” value came out at 37.0 ± 2.6%. For the same compound, the “decrease in DIO2 activity” value at DIO2 [4] (setting [9]) was 45–80%. For the same compound, the “Significant DIO2 Effects in H4 Cells (%Ctrl)” value on DIO2 [4] amounted to 57.4%. Further, in the data set with DIO2 mRNA (Homo sapiens, read-out: DIO2 mRNA expression ratio relative to the control value of 1.0), the mrna remaining at 5 µM worked out at 64 ± 12%. Besides, the “significant effects on membrane damage” value in the data set on cultured cells [5] is recorded as “not detected”.

As for `Oc1cc(Br)cc(Br)c1Oc1ccc(Br)cc1Br` [6-OH-BDE-47], the decrease in viability in the data set on cultured cells [1] turned out to be 32.0 ± 8.2%. Moreover, the “Average Serum Concentration” value in data set [3] (setting [10]) is reported as 0.0022 nM; in data set [3] (setting [6]), 0.13 nM; in data set [3] (geometric mean or median, ref 36) it was 0.17 ng/g lipid; in data set [3] (setting [7]) it was 9.9 ng/g lipid; in data set [3] (geometric mean or median, ref 54), 0.0131 nM. In addition, the results for the “Maximum Serum Concentration” value in data set [3] (setting [10]), in data set [3] (ref 36) and in data set [3] (ref 54) were 0.137 nM, 10.8 ng/g lipid and 0.336 nM, respectively. Moreover, at DIO2 [4] (H4 cells), the “lowest dose that significantly decreased DIO2 activity” value is recorded as 5,000 nM. Further, the “decrease in DIO2 activity” value is 57.1 ± 11.4% at DIO2 [4] (setting [8]) and 45–80% at DIO2 [4] (setting [9]). The “Significant DIO2 Effects in H4 Cells (%Ctrl)” value on DIO2 [4] was 57.1%. Moreover, the “DIO2 mRNA expression ratio relative to the control value of 1.0” value in the data set on DIO2 mRNA (H4 cells, 5,000 nM, normalized to RPL13A) stood at 0.59 ± 0.08. Besides, the “membrane damage vs control” value in the data set on cultured cells [5] was “not significantly different from control”.

On to `Brc1ccc(Oc2ccc(Br)cc2Br)c(Br)c1` [BDE-47], for which, in the data set with cultured cells [1], the “significant effects on viability” value is “not detected”. Further, the “Average Serum Concentration” value is listed as 0.305 nM in data set [3] (setting [11]); 1.01 nM in data set [3] (setting [12]); 1.02 nM in data set [3] (setting [13]); 23.3 ng/g lipid in data set [3] (geometric mean or median, ref 5); 77 ng/g lipid in data set [3] (geometric mean or median, ref 43); 77.8 ng/g lipid in data set [3] (geometric mean or median, ref 52). Moreover, the “Maximum Serum Concentration” value in data set [3] (setting [11]) was 4.58 nM; in data set [3] (setting [12]), 1.94 nM; in data set [3] (setting [13]), 60.7 nM; in data set [3] (ref 5), 350 ng/g lipid; in data set [3] (ref 43), 148 ng/g lipid; in data set [3] (ref 52) it was 4,640 ng/g lipid. Besides, the “effect on DIO2 activity” value at DIO2 [4] (H4 cells, any of the exposure concentrations, 6 h exposure) is recorded as “did not significantly alter”. For the same compound, at DIO2 [4], the “Significant DIO2 Effects in H4 Cells (%Ctrl)” value was “None”. The “DIO2 mRNA expression level vs control” value in the data set with DIO2 mRNA (H4 cells) is on record as “not significantly different from control”. For the same compound, the “significant effects on membrane damage” value in the data set with cultured cells [5] is “not detected”.
